Among the data in BindingDB's records for doi:10.1021/jm00031a021 (Tap Pharmaceuticals, 1994) are Ki values, retold here.

Molecules are shown by their SMILES. Where a SMILES comes first, the peptide text is derived from it. [ ]: non-standard residue; d: D form. The star is where a group is joined. Propanoyl(3-(4-Cl-Ph)) = O=C(CCc1ccc(Cl)cc1)*; dPhe(4-Cl) = N[C@H](Cc1ccc(Cl)cc1)C(=O)O; d2Nal = N[C@H](Cc1ccc2ccccc2c1)C(=O)O; Lys(iPr) = CC(C)NCCCC[C@H](N)C(=O)O; NMeY = CN[C@@H](Cc1ccc(O)cc1)C(=O)O; d3Pal = N[C@H](Cc1cccnc1)C(=O)O; pGlu = O=C1CC[C@@H](C(=O)O)N1; Nicotinoyl = O=C(c1cccnc1)*

Broadly, the Ki is the dissociation constant of the complex between target and ligand, obtained from inhibition or displacement. Low values mean tighter binding, high ones weaker binding.

For the assay, the target named is T1, Gonadotropin-releasing hormone receptor (Rattus norvegicus, UniProt P30969).
T1 sequence (P30969 whole entry): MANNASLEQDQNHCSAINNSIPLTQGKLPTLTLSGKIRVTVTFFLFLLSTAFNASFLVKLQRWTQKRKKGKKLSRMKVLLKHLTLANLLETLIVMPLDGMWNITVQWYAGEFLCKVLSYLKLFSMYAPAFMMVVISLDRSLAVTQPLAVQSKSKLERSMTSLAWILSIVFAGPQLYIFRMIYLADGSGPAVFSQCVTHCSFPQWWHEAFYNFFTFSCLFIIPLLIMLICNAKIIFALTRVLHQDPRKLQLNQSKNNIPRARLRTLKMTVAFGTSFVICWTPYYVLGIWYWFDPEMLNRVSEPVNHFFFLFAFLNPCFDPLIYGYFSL
Put plainly: Inhibition of the in vitro binding of [125I]-labeled leuprolide to the rat pituitary luteinizing hormone releasing hormone (LHRH) receptor. Summed up: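 Rat pituitary LHRH receptor binding with 125I-labeled leuprolide as radioligand. pKI is the negative log of the analogue concentration inhibiting 50% of tracer binding. Compounds tested as TFA salts.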

As to `CC(=O)N[C@H](Cc1ccc2ccccc2c1)C(=O)N[C@H](Cc1ccc(Cl)cc1)C(=O)N[C@H](Cc1cccnc1)C(=O)N[C@@H](CO)C(=O)N(C)[C@@H](Cc1ccc(O)cc1)C(=O)N[C@H](CCCCNC(=O)c1cccnc1)C(=O)N[C@@H](CC(C)C)C(=O)N[C@@H](CCCCNC(C)C)C(=O)N1CCC[C@H]1C(=O)N[C@H](C)C(N)=O` (Ac-[d2Nal][dPhe(4-Cl)][d3Pal]S[NMeY][dK](Nicotinoyl)L[Lys(iPr)]P[dA]-NH2), the inhibition constant Ki amounted to 32 pM. This lies in the picomolar range.
For `CCNC(=O)[C@H]1CCCN1C(=O)[C@H](CCCN=C(N)N)NC(=O)[C@H](CC(C)C)NC(=O)[C@@H](Cc1ccc(Cl)cc1)NC(=O)[C@H](Cc1ccc(O)cc1)NC(=O)[C@H](CO)NC(=O)[C@H](Cc1c[nH]c2ccccc12)NC(=O)CCc1ccc(F)cc1` the value was 18 pM; for `CCNC(=O)[C@H]1CCCN1C(=O)[C@H](CCCN=C(N)N)NC(=O)[C@H](CC(C)C)NC(=O)[C@@H](Cc1c[nH]c2ccccc12)NC(=O)[C@H](Cc1ccc(O)cc1)NC(=O)[C@H](CO)N(C)C(=O)[C@H](Cc1c[nH]c2ccccc12)NC(=O)CCc1ccc(F)cc1`, 135 pM; for `CCNC(=O)[C@@H]1CCCN1C(=O)[C@H](CCCN=C(N)N)NC(=O)[C@H](CC(C)C)NC(=O)[C@@H](Cc1c[nH]c2ccccc12)NC(=O)[C@H](Cc1ccc(O)cc1)NC(=O)[C@H](CO)NC(=O)[C@H](Cc1c[nH]c2ccccc12)NC(=O)CCc1ccc(F)c(F)c1`, 52 pM.
Then `CCNC(=O)[C@H]1CCCN1C(=O)[C@H](CCCN=C(N)N)NC(=O)[C@H](CC(C)C)NC(=O)[C@@H](CCCCNC(=O)c1cccnc1)NC(=O)[C@H](Cc1ccc(O)cc1)N(C)C(=O)[C@H](CO)NC(=O)[C@H](Cc1c[nH]c2ccccc12)NC(=O)CCc1ccc(Cl)cc1`, with 20 pM; and `CCNC(=O)[C@@H]1CCCN1C(=O)[C@H](CCCN=C(N)N)NC(=O)[C@H](CC(C)C)NC(=O)[C@@H](Cc1c[nH]c2ccccc12)NC(=O)[C@H](Cc1ccc(O)cc1)NC(=O)[C@H](CO)NC(=O)[C@@H](Cc1ccc(O)cc1)NC(=O)CCc1ccc(Cl)cc1` ({Propanoyl(3-(4-Cl-Ph))}-[dY]SY[dW]LRP-NHEt), with 18 pM.
Then `CC(C)C[C@H](NC(=O)[C@@H](CCCCNC(=O)c1cccnc1)NC(=O)[C@H](Cc1ccc(O)cc1)N(C)C(=O)[C@H](CO)NC(=O)[C@H](Cc1cccc2ccccc12)NC(=O)CCc1ccc(F)cc1)C(=O)N[C@@H](CCCCNC(C)C)C(=O)N1CCC[C@@H]1C(=O)O`, with 537 pM.
In turn, `CCNC(=O)[C@@H]1CCCN1C(=O)[C@H](CCCN=C(N)N)NC(=O)[C@H](CC(C)C)NC(=O)[C@@H](Cc1c[nH]c2ccccc12)NC(=O)[C@H](Cc1ccc(O)cc1)NC(=O)[C@H](CO)NC(=O)[C@H](Cc1c[nH]c2ccccc12)NC(=O)[C@H](Cc1ccccc1)NC(=O)[C@@H]1CCC(=O)N1` ([pGlu]FWSY[dW]LRP-NHEt) displayed a Ki of 25 pM.
For `CCNC(=O)[C@H]1CCCN1C(=O)[C@H](CCCN=C(N)N)NC(=O)[C@H](CC(C)C)NC(=O)[C@@H](CCCCNC(=O)c1cccnc1)NC(=O)[C@H](Cc1ccc(O)cc1)N(C)C(=O)[C@H](CO)NC(=O)[C@H](Cc1c[nH]c2ccccc12)NC(=O)CCc1ccc(F)cc1` the value was 17 pM; for `CCNC(=O)[C@@H]1CCCN1C(=O)[C@H](CCCN=C(N)N)NC(=O)[C@H](CC(C)C)NC(=O)[C@@H](Cc1c[nH]c2ccccc12)NC(=O)[C@H](Cc1ccc(O)cc1)NC(=O)[C@H](CO)NC(=O)[C@H](Cc1c[nH]c2ccccc12)NC(=O)Cc1ccccc1`, 832 pM.
